Screens deposited in PubChem by several laboratories.
UCH37 inh: blocks the human deubiquitinase UCH37 | Q9Y5K5 | purified proteasome/UCH37, Ub-AMC cleavage fluorescence | inhibition, % (test concentration not listed) | 330,000 compounds, 0.33% hits;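 active = mean inhibition over replicate wells above about 20%, limit read from the data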
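Material: human UCH37 enzyme supplied as purified proteasome complex. Measure: % inhibition of Ub-AMC cleavage fluorescence. Medium: pH 7.4 Tris-HCl (50 mM) with ovalbumin, ATP-MgCl2, DTT. Times: 30 min preincubation with enzyme, 25 min cleavage at room temperature. Detection: AMC fluorescence intensity at 355/460 nm.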
ALR inh: human ALR oxidase inhibition via reduced H2O2 | P55789 | purified ALR, DTT oxidation, H2O2 HRP-luminol luminescence | inhibition, % (test concentration not listed) | 290,000 compounds, 3.8% hits;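 active = mean replicate inhibition above about 79%, with every replicate also reaching it, limit read from the data; inconclusive = only one of the two criteria met; inactive = mean below limit and not every replicate reaching it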
Rtt109 HAT inh: inhibitors of Candida albicans Rtt109/Vps75 histone acetyltransferase | Q5AAJ8 | purified Rtt109/Vps75, ThioGlo CoA-SH fluorescence, 4 h | inhibition, % at 34.9 µM | 330,000 compounds, 0.16% hits | AID 540336;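 active = inhibition of at least 50% in every replicate; inconclusive = best replicate reaches 50% inhibition but some replicates fall short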
Target sequence (Q5AAJ8 whole entry, looked up): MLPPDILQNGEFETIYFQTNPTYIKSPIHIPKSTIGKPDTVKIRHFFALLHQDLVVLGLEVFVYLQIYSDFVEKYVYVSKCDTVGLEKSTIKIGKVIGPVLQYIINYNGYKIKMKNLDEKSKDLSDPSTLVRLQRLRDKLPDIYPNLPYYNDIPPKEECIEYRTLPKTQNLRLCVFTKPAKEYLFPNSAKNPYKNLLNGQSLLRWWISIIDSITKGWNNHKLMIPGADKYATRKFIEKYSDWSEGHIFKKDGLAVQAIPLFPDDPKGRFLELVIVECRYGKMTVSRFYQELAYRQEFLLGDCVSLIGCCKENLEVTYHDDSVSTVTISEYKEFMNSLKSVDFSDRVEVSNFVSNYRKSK
M18AAP inhibitor: PfM18AAP enzyme inhibition. inhibition, % at 7.35 µM. 290,000 compounds, 1.2% hits. recombinant PfM18AAP, H-Glu-NHMec fluorogenic cleavage. AID 1822;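 active = inhibition above the campaign mean inhibition over all tested compounds plus 3 SD, cut at about 28% in these data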
HDAC3 inh: human HDAC3 inhibition | inhibition, % at 8.3 µM | O15379 | 320,000 compounds, 0.15% hits | recombinant HDAC3, fluorogenic peptide/trypsin coupled, fluorescence; in the data active = inhibition above about 26%, passing the limit was not always enough; inconclusive = no clear call, values can overlap the other calls
FAS TE block: inhibitors of human fatty acid synthase thioesterase domain; P49327; recombinant FAS-TE, OMFH fluorogenic substrate, fluorescence endpoint; inhibition, % at 15 µM; 360,000 compounds, 0.67% hits;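 active = compounds whose normalised, plate-corrected inhibition of enzyme fluorescence in the single-dose primary screen is 50% or more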
Numbers stand for hits; – = inactive; ? = inconclusive; · = not tested or not shown. Shown are actives, neighbours in structure and some others; about 4.6% of the full set was active somewhere.

SMILES	UCH37 inh	ALR inh	Rtt109 HAT inh	M18AAP inhibitor	HDAC3 inh	FAS TE block
CC(C)c1ccc(NC2CCCN(C(=O)CCN3CCCC3=O)C2)cc1 (stereo unspecified)	–	77.8	–	–	–	–
CCC(=NNC(=O)CNC(=O)/C=C/c1ccc(OC)cc1)c1ccccc1	–	·	·	·	·	·
CCOc1ccc2c(c1)C(C)=CC(C)(C)N2S(=O)(=O)c1ccc(C)cc1	–	·	–	–	·	–
CC(NC(=O)Cc1cccs1)C(c1cccs1)N1CCN(c2ccccc2)CC1 (stereo unspecified)	–	96	–	–	–	–
CC(=NNC(=O)c1nnn(-c2nonc2N)c1CN1CCc2ccccc21)c1ccccc1O	–	·	·	·	·	·
Oc1c(C(c2ccccn2)N2CCCCC2)cc(Cl)c2cccnc12 (stereo unspecified)	–	83	–	–	–	–
CN1CCN(C(c2ccc(Cl)cc2)c2cc(Cl)c3cccnc3c2O)CC1 (stereo unspecified)	·	–	–	–	–	–
Cc1ccc(N/N=C2\CCS(=O)(=O)c3sccc32)cc1	·	99	–	–	–	–
CCc1nnc(NC(=O)CSc2nnc(C3CCCCC3)n2-c2cccc(Cl)c2)s1	–	–	59	–	–	–
Nc1cccc(Nc2ccccc2)c1	–	99	–	–	–	–
CCOc1cc(/C=N/N=C2/NC(=O)C(CC(=O)O)S2)ccc1OCc1ccccc1Cl (stereo unspecified)	·	98	–	–	–	–
Cc1cc(Nc2ccccc2)nc2cc(O)ccc12	–	96	–	–	–	–
COC(=O)c1ccccc1NC(=S)NC(=O)c1ccccc1C	–	97.4	–	–	–	–
Cc1cc(SCc2ccccc2Cl)nc(=O)[nH]1	–	94	–	–	–	–
O=C(ON=Cc1ccc(Cl)cc1)C1CCCCC1	–	·	·	·	·	·
O=C(NN=Cc1ccccc1OCc1ccccc1)c1cccs1	–	·	·	·	·	·
CC1Cc2ccccc2N1C(=O)CSc1nc2ccccc2s1 (stereo unspecified)	–	–	–	–	–	–
O=C(CSc1ccc(C=NNC(=O)c2cccc(F)c2)o1)Nc1ccccc1	–	·	·	·	·	·
O=C(Nc1cccc2[nH]ncc12)NS(=O)(=O)c1ccccc1	–	97	–	–	–	–
CCCCn1c(=O)[nH]c(=O)c2c1nc(-c1ccc(C)c([N+](=O)[O-])c1)n2CC	–	96.1	–	–	–	–
O=[N+]([O-])c1ccc(-c2ccc(C=NNc3nc(NCc4ccccc4)nc(N4CCOCC4)n3)o2)cc1	–	·	·	·	·	·
COc1cc(C(=O)Nc2ccc(S(=O)(=O)N3CCc4ccccc43)cc2)cc(OC)c1OC	–	–	–	–	–	–
CC(OC(=O)c1cccc(S(=O)(=O)N2CCN(C)CC2)c1)C(=O)Nc1ccc(C(N)=O)cc1 (stereo unspecified)	–	–	–	·	–	–
Cc1ccc2nc(SCC(=O)NN=Cc3ccco3)cc(C)c2c1	–	·	·	·	·	·
Nc1ccc(S(=O)(=O)NNC(=O)C(=O)NNc2ccccc2)cc1	–	·	–	–	·	–
SMILES	UCH37 inh	ALR inh	Rtt109 HAT inh	M18AAP inhibitor	HDAC3 inh	FAS TE block
Cc1cnc(=O)[nH]c1SCc1ccc([N+](=O)[O-])cc1	–	99.2	–	–	–	–
CCC(=O)NN=C(C)CC(=O)Nc1ccccc1-c1ccccc1	–	·	·	·	·	·
COc1ccc(CCC(=O)N2CCCC(Nc3ccc(C)c(C)c3)C2)cc1OC (stereo unspecified)	–	99	–	–	–	–
COc1cc(C=NNS(=O)(=O)c2ccc3ccccc3c2)ccc1OCc1ccc(C(=O)O)cc1	–	·	·	·	·	·
COc1ccc2nc(N=Cc3cccc(OC)c3O)sc2c1	–	·	·	·	·	·
Cc1ccc(-c2nc(=S)c3c(n2Cc2ccco2)CC(C)(C)OC3)cc1	–	97	–	–	–	–
O=C(CSc1nc2ccccc2s1)N1CCCCC1	–	99	–	–	–	–
O=C(O)Cn1cc(C=c2sc3nc4ccccc4n3c2=O)c2ccccc21	–	·	·	·	·	·
COc1ccc(N2CCN(CCCNC(=O)C3(S(=O)(=O)c4ccc(Cl)cc4)CC3)CC2)cc1	–	85.5	–	–	–	–
CC(=O)Nc1ccc(NC(=O)c2c(-c3ccccc3Cl)noc2C)cc1	–	–	–	–	–	–
CC(C)=CCSc1nnc([C@@H](NC(=O)OC(C)(C)C)C(C)C)o1	–	–	–	–	–	–
Cc1ccc(N=Nc2ccc(O)cc2)c(Br)c1	–	92.2	–	–	–	–
